# Reference: ChEMBL document CHEMBL1123827, “Alpha 2-adrenergic agonists/antagonists: the synthesis and structure-activity relationships of a series of indolin-2-yl and tetrahydroquinolin-2-yl imidazolines” (J Med Chem, 1987)
# How the values were obtained:
# [1] = target: T1, Adrenergic receptor alpha-2 (Rattus norvegicus, UniProt P22086+P19328+P22909); experiment: The compound was evaluated for the alpha-2 adrenergic receptor activity in rat vas deferens.
# T1 sequence (P22086 whole entry): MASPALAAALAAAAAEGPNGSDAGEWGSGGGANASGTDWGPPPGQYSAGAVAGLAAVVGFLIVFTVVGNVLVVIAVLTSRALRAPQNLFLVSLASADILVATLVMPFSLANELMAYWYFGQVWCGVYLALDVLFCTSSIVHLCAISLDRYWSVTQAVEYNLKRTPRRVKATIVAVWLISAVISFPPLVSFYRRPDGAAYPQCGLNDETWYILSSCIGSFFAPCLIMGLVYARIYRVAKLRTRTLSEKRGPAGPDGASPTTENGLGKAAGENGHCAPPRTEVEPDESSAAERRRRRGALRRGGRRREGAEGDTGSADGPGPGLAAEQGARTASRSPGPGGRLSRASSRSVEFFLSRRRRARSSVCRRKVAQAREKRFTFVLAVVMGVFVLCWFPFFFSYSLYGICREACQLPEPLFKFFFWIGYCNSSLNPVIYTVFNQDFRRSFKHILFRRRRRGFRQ
# T1 sequence (P19328 whole entry): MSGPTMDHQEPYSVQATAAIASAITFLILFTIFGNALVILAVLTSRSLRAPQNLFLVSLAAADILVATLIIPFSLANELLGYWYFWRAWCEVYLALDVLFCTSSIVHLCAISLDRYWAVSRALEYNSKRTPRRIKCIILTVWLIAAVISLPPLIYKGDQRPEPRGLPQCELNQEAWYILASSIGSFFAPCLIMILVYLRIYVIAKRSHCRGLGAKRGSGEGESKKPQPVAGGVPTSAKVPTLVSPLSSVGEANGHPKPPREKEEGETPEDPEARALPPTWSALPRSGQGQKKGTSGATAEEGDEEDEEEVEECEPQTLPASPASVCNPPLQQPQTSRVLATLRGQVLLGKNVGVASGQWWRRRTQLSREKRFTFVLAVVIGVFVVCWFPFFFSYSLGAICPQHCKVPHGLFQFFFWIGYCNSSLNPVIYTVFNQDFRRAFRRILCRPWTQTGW
# T1 sequence (P22909 whole entry): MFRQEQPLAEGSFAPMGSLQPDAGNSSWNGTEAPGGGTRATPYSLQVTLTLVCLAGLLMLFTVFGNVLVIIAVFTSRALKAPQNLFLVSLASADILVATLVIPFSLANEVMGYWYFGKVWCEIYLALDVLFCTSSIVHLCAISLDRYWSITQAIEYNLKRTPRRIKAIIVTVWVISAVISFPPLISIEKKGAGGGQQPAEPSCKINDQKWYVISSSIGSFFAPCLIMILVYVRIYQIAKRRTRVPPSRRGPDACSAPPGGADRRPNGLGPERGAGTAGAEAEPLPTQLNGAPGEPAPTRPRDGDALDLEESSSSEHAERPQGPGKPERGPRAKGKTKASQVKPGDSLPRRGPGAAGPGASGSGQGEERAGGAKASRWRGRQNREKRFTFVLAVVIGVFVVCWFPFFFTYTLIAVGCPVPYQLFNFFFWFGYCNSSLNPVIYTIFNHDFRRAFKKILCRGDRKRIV
# Procedure, shortened: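 Isolated vasa deferentia from Sprague-Dawley rats (180–250 g) mounted between platinum ring electrodes at 1 g resting tension in oxygenated Krebs at 37 °C. Single-pulse electrical stimulation (1 ms, 0.15 Hz, lowest voltage giving maximal contraction); inhibition of twitch contractions gives IC50 for agonists. Mean of at least three experiments, separate animals.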
# [2] = target: T1, Adrenergic receptor alpha-2; experiment: Binding affinity against alpha-2 adrenergic receptor was determined by the displacement of [3H]clonidine from rat brain cortical membranes; assay type: cell membranes, Membrane
structure (smiles),measurement,setting,value
CSC[C@@]1(C2=NCCN2)Cc2ccccc2N1C,IC50,[1],0.179 µM
same,Ki,[2],0.0132 µM
